Test results published in ChEMBL document CHEMBL1141608, “Azaterphenyl diamidines as antileishmanial agents” (Bioorg Med Chem Lett, 2008).
Active and inactive are the calls of the source. No cut-off for these calls is given here.

Legend:
Leishmania amazonensis [1] = experiment: Antileishmanial activity against Leishmania amazonensis in mouse J774 cells
Leishmania donovani [2] = experiment: Antileishmanial activity against Leishmania donovani axenic amastigotes; format: functional, organism-based
Method in brief: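 Axenic L. donovani amastigotes; IC50 is the mean of at least two independent assays.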

L6 = experiment: Cytotoxicity against rat L6 cells; format: cell-based
Leishmania donovani [3] = experiment: Induction of mitochondrial dilation in Leishmania donovani axenic amastigotes at […] after 24 hrs; format: functional, organism-based
Leishmania donovani [4] = experiment: Induction of kinetoplast disintegration in Leishmania donovani axenic amastigotes at […] after 24 hrs; format: functional, organism-based
J774 = experiment: Cytotoxicity against mouse J774 cells; format: cell-based
Leishmania amazonensis [5] = experiment: Antileishmanial activity against Leishmania amazonensis in mouse J774 cells at <5 uM
[6] = Binding affinity to poly(dA-dT)2 assessed as melting temperature

Row | SMILES | IC50 (Leishmania donovani [2]) [nM] | IC50 (L6) [nM] | also measured
1 | C[C@@H]1[C@H](O)[C@@H](C)/C=C/C=C/C=C/C=C/C=C/C=C/C=C/[C@H](O[C@@H]2O[C@H](C)[C@@H](O)[C@H](N)[C@@H]2O)C[C@@H]2O[C@](O)(C[C@@H](O)C[C@@H](O)[C@H](O)CC[C@@H](O)C[C@@H](O)CC(=O)O[C@H]1C)C[C@H](O)[C@H]2C(=O)O (stereo in doubt) [AMPHOTERICIN B] |  |  | IC50 (Leishmania amazonensis [1]): 46 nM
2 | N=C(N)c1ccc(-c2cnc(-c3ccc(C(=N)N)cc3)cn2)cc1 | 560 | 43000 | 
3 | N=C(N)c1ccc(-c2ccc(-c3cnc(C(=N)N)nc3)cc2)cc1 | 200 | 4700 | 
4 | N=C(N)c1ccc(-c2cnc(-c3ccc(C(=N)N)cc3)nc2)cc1 | 1100 | 41000 | 
5 | N=C(N)c1ccc(-c2ccc(-c3cnc(C(=N)N)nc3)cn2)cc1 | 2600 | 6400 | 
6 | N=C(N)c1ccc(-c2ccc(-c3ccc(C(=N)N)nc3)cc2)cc1 | 84 | 2800 | 
7 | N=C(N)c1ccc(-c2ccc(-c3ccc(C(=N)N)cn3)cc2)nc1 | > 100000 |  | 
8 | N=C(N)c1ccc(-c2ccc(-c3ccc(C(=N)N)cc3)cc2)cc1 | 270 | 22000 | Activity (Leishmania donovani [3]): Active; Activity (Leishmania donovani [4]): Active; Activity (J774): Toxic; Activity (Leishmania amazonensis [5]): inactive
9 | N=C(N)c1ncc(-c2ccc(-c3cnc(C(=N)N)nc3)cc2)cn1 | 1700 | 2200 | 
10 | N=C(N)c1ccc(-c2ccc(-c3ccc(C(=N)N)cn3)cc2)cc1 | 1400 | 27000 | 
11 | N=C(N)c1ccc(-c2ccc(-c3ccc(C(=N)N)cc3)nn2)cc1 | 720 | 31000 | 
12 | N=C(N)c1ccc(-c2ccc(-c3ccc(C(=N)N)cn3)cn2)cc1 | 6800 | 28000 | 
13 | N=C(N)c1ccc(-c2ccc(-c3ccc(C(=N)N)nc3)cn2)cc1 | 510 | 20000 | 
14 | N=C(N)c1ccc(-c2ccc(-c3ccc(C(=N)N)cc3)nc2)cc1 | 820 | 50000 | 
15 | N=C(N)c1ccc(-c2cnc(-c3ccc(C(=N)N)nc3)nc2)cn1 | 1800 | 5300 | ΔTm [6]: 6.8 °C
16 | N=C(N)c1ccc(-c2ccc(-c3cnc(C(=N)N)cn3)cn2)cc1 | 16000 | 93000 | 
17 | N=C(N)c1cnc(-c2ccc(-c3cnc(C(=N)N)cn3)cc2)cn1 |  | 47000 | 
18 | N=C(N)c1ccc(-c2ccc(-c3ccc(C(=N)N)nc3)cc2)cn1 | 63 | 1200 | Activity (J774): Toxic; Activity (Leishmania amazonensis [5]): inactive
19 | N=C(N)c1ccc(-c2ccc(-c3ccc(C(=N)N)cc3)c(F)c2)cc1 | 340 | 6400 | ΔTm [6]: 15.1 °C
